According to ChEMBL document CHEMBL2417455, “Design, synthesis and biological evaluation of new aryl thiosemicarbazone as antichagasic candidates” (Eur J Med Chem, 2013):
The source made the active and inactive calls. The rule behind the calls is not given here.

Experiments:
Trypanosoma cruzi [1] = assay: Trypanocidal activity against epimastigote stage of Trypanosoma cruzi Y at 50 ug/mL after 72 hrs by MTT assay relative to control; format: functional
In short: (§1)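 Log-phase (7-day) Y-strain epimastigotes at 10⁷/mL in LIT medium with 10% fetal calf serum were exposed to DMSO-dissolved compound at 100, 50, 25, 10, 5, 2.5 and 1 µg/mL for 72 h at 28 °C. MTT-PMS was added for 75 min in the dark, then 10% SDS for 30 min. OD was read at 595 nm and percent death determined. IC50 by linear regression of OD. Triplicates, Probit analysis.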

Trypanosoma cruzi [2] = assay: Trypanocidal activity against epimastigote stage of Trypanosoma cruzi Y after 72 hrs by MTT assay; format: functional, organism-based; in short: as §1
[3] = target: Cruzipain (Trypanosoma cruzi) (UniProt P25779); assay: Inhibition of Trypanosoma cruzi cruzain expressed in Escherichia coli DH5-alpha using Bz-Phe-Arg-AMC as substrate at 10 uM preincubated for 5 mins followed by substrate addition measured for 5 mins by spectrofluorimetric analysis relative to control
In short: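 Recombinant cruzain at 0.23 nM in pH 6.5 buffer (50 mM Na2PO4, 2.5 mM EDTA), preincubated 5 min with or without inhibitor at a single 10 µM concentration. Bz-Phe-Arg-AMC was then added (stock 170 µM). Fluorescence was read at ex 380/em 460 nm, 37 °C, under magnetic stirring, for 5 min. Triplicate measurements.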

Mus musculus [4] = assay: Mutagenicity in Swiss albino mouse at 100 mg/kg after 30 hrs by micronucleus test; format: toxicity, organism-based; set-up: dose 100 mg/kg; conditions: in vivo
In short: (§2)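 Swiss albino mice (~30 g) were dosed by gavage at 50, 100 or 250 mg/kg bwt. Negative control received 1% CMC/0.2% Tween 40 aqueous solution by gavage; a water-only group set basal frequency. Tail blood was taken 30 h after treatment onto acridine orange slides and held ≥24 h at -20 °C in the dark. Micronuclei were counted per 1,000 reticulocytes per animal by fluorescence microscopy. Values are arithmetic means compared by one-way ANOVA/Tukey (P < 0.05).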

Mus musculus [5] = assay: Mutagenicity in Swiss albino mouse at 250 mg/kg after 30 hrs by micronucleus test; format: toxicity, organism-based; set-up: dose 250 mg/kg; conditions: in vivo; in short: as §2
Trypanosoma cruzi [6] = assay: Potency index, ratio of benznidazole IC50 to compound IC50 for epimastigote stage of Trypanosoma cruzi Y; format: functional
Trypanosoma cruzi [7] = assay: Trypanocidal activity against epimastigote stage of Trypanosoma cruzi Y at 5 ug/mL after 72 hrs by MTT assay relative to control; format: functional; in short: as §1
[8] = Trypanosoma cruzi, Y, 72 h, read-out: IC50

Chain of Cruzipain (Trypanosoma cruzi) (P25779 123-467 limits assumed): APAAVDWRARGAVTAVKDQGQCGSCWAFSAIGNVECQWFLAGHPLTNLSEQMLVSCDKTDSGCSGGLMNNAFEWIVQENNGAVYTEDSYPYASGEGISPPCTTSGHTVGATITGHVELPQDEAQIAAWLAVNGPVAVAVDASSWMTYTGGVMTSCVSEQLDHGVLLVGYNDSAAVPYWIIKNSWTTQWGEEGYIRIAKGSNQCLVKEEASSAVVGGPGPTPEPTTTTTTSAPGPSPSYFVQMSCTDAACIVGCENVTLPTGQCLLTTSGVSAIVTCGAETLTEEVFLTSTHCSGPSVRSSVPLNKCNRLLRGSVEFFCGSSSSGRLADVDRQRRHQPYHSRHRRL

Row | SMILES | IC50 (Trypanosoma cruzi [2]; [8]) [µM] | inhibition [3] | Activity (Mus musculus [4]) | further results
1 | NC/C(=N\NC(N)=S)c1cccc([N+](=O)[O-])c1 | > 299 | inactive |  | inhibition at 50 µg/mL (Trypanosoma cruzi [1]): 3%
2 | C/C(=N\NC(N)=S)c1ccc(N)cc1 | > 480 | 25% |  | 
3 | NC(=S)N/N=C(\CO)c1ccc([N+](=O)[O-])cc1 | 37.7 | 10% | Non-toxic | Activity (Mus musculus [5]): Non-toxic
4 | Br.NC/C(=N\NC(N)=S)c1ccc([N+](=O)[O-])cc1 | 6.3 | 20% | Non-toxic | Activity (Mus musculus [5]): Non-toxic; Ratio IC50 (Trypanosoma cruzi [6]): 5
5 | C/C(=N\N=C(/N)S)c1ccccc1 [PHENYL(METHYL)THIOSEMICARBAZONE] | 195 | inactive |  | 
6 | C/C(=N\NC(N)=S)c1cccc([N+](=O)[O-])c1 | > 420 | 5% |  | inhibition at 5 µg/mL (Trypanosoma cruzi [7]): 3%
7 | NC(=S)N/N=C(\COC(=O)CCC(=O)O)c1ccc([N+](=O)[O-])cc1 | 116 | 10% |  | 
8 | C/C(=N\NC(N)=S)c1cccc(N)c1 | > 480 | inactive |  | 
9 | NC/C(=N\NC(N)=S)c1ccccc1 | > 409 | inactive |  | 
10 | C/C(=N\NC(N)=S)c1ccc([N+](=O)[O-])c(N)c1 | 239 | 65% |  | 
11 | O=C(Cn1ccnc1[N+](=O)[O-])NCc1ccccc1 [BENZNIDAZOLE] | 34.6 |  | Toxic | 
12 | NC(=S)N/N=C(\CNC(=O)CCC(=O)O)c1ccc([N+](=O)[O-])cc1 | 12 | 50% | Non-toxic | Activity (Mus musculus [5]): Non-toxic
13 | C/C(=N\NC(N)=S)c1ccc(N)c([N+](=O)[O-])c1 |  | 55% |  | IC50 (Trypanosoma cruzi [2]): Not Active
